Assays:
[1] = Cytotoxicity against human Huh7.5 cells after 3 days by presto blue assay; type: cell-based, Huh-7
Procedure, shortened: (§1)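 Huh7.5 cells stably infected with J6/JFH1-GLuc, kept in DMEM/10% FBS, glutamine, NEAA, pen/strep at 37 °C, 5% CO2. 10,000 cells/well; serially diluted compound added 1 h after plating; 3-day incubation. Replication read as Gaussia luciferase activity in supernatant; viability by Presto Blue.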

Hepatitis C virus = assay: Antiviral activity against HCV genotype 2a J6/JFH1 infected in human Huh7.5 cells after 3 days by gaussia luciferase assay; type: functional, organism-based, Hepacivirus hominis; details: subtype 2a J6/JFH1, Huh-7, 72 h; procedure, shortened: as §1
[2] = biological target: T1, Phosphatidylinositol 4,5-bisphosphate 3-kinase catalytic subunit delta isoform (Homo sapiens, UniProt O00329); assay: Inhibition of histidine-tagged recombinant human full length PI3Kdelta expressed in baculovirus preincubated for 15 mins followed by addition of cold ATP/gamma32P-ATP measured after 20 mins in presence of MgCl2
T1 sequence (O00329 whole entry): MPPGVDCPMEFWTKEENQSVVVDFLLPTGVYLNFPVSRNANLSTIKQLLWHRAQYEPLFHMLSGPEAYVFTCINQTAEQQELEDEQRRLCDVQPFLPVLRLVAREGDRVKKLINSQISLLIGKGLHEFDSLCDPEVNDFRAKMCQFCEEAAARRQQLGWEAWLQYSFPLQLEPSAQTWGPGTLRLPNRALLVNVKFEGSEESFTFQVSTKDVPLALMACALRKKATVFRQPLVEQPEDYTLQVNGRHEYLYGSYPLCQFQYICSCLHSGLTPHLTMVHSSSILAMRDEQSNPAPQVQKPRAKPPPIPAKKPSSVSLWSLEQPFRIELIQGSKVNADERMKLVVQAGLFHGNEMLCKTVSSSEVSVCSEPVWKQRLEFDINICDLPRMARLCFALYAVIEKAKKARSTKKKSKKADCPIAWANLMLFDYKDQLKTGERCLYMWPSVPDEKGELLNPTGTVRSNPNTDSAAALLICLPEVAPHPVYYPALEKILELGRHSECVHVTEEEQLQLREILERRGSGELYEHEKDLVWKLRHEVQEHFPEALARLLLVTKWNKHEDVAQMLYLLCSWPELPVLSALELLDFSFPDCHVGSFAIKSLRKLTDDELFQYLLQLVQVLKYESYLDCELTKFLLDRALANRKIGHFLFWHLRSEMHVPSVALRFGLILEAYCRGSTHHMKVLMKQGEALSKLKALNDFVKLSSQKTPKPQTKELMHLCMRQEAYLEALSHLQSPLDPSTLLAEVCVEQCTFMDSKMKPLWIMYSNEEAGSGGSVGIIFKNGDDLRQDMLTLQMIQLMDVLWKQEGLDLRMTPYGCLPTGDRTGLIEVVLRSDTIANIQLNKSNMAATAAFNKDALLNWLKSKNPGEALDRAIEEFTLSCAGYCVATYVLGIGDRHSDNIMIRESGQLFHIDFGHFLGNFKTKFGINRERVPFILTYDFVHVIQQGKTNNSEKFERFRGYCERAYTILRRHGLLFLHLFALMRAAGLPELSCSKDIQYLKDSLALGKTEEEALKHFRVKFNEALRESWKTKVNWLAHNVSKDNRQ
Procedure, shortened: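 Final: 50 mM HEPES pH 7.5, 100 mM NaCl, 0.03% CHAPS, 10 mM MgCl2, 1 mM EGTA, 2 mM DTT, 80 µM PIP2 (PIP2:DOPS:DOPC), 500 ng/µL BSA, 2% DMSO, 10 µM ATP, 2.5 uCi γ32P-ATP. Nitrocellulose capture, phosphorimaging.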

[3] = biological target: T2, Phosphatidylinositol 4,5-bisphosphate 3-kinase catalytic subunit gamma isoform (Homo sapiens, UniProt P48736); assay: Inhibition of histidine-tagged recombinant human full length PI3Kgamma expressed in insect cells preincubated for 15 mins followed by addition of cold ATP/gamma32P-ATP measured after 15 mins in presence of MgCl2
Target sequence in this assay (P48736 whole entry, canonical isoform): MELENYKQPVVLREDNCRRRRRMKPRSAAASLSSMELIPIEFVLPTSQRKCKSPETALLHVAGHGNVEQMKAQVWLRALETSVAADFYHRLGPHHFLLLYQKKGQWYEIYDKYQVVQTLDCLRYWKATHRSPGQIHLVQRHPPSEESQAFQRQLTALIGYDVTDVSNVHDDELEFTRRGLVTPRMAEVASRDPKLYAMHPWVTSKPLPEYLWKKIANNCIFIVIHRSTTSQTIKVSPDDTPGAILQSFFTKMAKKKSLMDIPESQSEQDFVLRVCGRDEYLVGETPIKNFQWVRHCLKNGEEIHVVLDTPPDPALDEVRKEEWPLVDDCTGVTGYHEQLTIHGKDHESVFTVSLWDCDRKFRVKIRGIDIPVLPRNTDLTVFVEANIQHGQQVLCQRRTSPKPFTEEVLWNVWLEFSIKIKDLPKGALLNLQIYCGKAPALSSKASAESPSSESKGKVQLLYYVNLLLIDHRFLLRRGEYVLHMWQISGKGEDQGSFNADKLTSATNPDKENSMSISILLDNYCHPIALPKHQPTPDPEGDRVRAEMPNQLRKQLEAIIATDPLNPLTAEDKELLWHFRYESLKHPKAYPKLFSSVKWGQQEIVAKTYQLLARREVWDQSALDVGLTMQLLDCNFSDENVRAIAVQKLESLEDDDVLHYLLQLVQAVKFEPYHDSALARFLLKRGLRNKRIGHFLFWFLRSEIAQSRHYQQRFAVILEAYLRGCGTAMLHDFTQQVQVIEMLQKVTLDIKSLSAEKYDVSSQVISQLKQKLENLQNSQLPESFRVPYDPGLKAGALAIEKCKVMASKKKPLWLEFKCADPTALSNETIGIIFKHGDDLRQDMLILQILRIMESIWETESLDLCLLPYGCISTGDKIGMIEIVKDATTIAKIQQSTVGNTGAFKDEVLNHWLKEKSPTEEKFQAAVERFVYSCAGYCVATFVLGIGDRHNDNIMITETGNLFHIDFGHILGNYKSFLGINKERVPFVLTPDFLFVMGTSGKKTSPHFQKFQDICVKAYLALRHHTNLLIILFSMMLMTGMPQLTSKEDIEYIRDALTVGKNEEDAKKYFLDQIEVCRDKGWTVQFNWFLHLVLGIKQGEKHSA

[4] = Inhibition of GST-tagged recombinant human full length PI4K3beta expressed in insect cells preincubated for 15 mins followed by addition of cold ATP/gamma32P-ATP measured after 30 mins in presence of MgCl2
Procedure, shortened: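 Membrane-capture radiometric assay. Purchased enzyme, final 2.5 nM. Enzyme preincubated 15 min with inhibitor (diluted in 10% DMSO), then 30 min reaction. Final: 20 mM Bis-Tris propane pH 7.5, 10 mM MgCl2, 0.075 mM Triton X-100, 0.5 mM EGTA, 1 mM DTT, 100 µM PI in PI:DOPS:DOPC, 500 ng/µL BSA, 2% DMSO, 10 µM ATP, 1 uCi γ32P-ATP. Product spotted on nitrocellulose, washed in 1M NaCl/1% phosphoric acid, phosphorimaged.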

[5] = biological target: T3, Phosphatidylinositol 3-kinase catalytic subunit type 3 (Homo sapiens, UniProt Q8NEB9); assay: Inhibition of GST-tagged recombinant human full length VPS34 expressed in baculovirus preincubated for 15 mins followed by addition of cold ATP/gamma32P-ATP measured after 1 hr in presence of MnCl2
T3 sequence (Q8NEB9 whole entry): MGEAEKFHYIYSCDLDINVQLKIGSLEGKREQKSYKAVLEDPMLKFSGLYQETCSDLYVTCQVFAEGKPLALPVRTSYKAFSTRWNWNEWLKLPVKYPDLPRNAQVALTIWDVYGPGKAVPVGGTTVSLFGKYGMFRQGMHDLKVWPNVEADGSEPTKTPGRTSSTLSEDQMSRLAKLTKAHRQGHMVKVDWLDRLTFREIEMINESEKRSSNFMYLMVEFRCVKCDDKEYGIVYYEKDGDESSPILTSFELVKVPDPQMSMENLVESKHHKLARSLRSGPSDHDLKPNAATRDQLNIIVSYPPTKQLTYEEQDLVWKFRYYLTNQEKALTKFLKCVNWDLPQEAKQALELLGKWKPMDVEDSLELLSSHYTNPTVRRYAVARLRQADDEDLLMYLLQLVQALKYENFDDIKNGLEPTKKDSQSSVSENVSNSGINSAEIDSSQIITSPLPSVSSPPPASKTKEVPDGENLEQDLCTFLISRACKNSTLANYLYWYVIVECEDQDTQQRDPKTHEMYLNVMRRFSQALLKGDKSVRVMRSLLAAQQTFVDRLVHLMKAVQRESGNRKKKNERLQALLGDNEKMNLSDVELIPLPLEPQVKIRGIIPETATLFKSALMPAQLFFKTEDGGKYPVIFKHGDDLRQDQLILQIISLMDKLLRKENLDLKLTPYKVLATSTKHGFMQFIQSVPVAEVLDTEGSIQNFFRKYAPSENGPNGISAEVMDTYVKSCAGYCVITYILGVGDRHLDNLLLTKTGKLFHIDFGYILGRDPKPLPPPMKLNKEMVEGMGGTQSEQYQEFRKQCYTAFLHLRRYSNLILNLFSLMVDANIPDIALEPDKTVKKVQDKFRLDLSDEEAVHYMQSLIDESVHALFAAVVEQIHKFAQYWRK
Procedure, shortened: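 Radiometric membrane-capture assay, 10 nM purchased vps34, 15 min preincubation with inhibitor, then 1 h reaction. Final: 50 mM HEPES pH 7.5, 0.1% CHAPS, 2mM MnCl2, 1 mM EGTA, 2 mM DTT, 100 µM PI in PI:DOPS:DOPC, 500 ng/µL BSA, 2% DMSO, 10 µM ATP, 2.5 uCi γ32P-ATP; spots washed, phosphorimaged.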

[6] = biological target: T4, Phosphatidylinositol 4,5-bisphosphate 3-kinase catalytic subunit delta isoform (Homo sapiens) (UniProt O00329); assay: Inhibition of histidine-tagged recombinant human full length PI3Kdelta expressed in baculovirus at 50 uM preincubated for 15 mins followed by addition of cold ATP/gamma32P-ATP measured after 20 mins in presence of MgCl2
T4 sequence (whole entry): T1 sequence (O00329 whole entry)

[7] = biological target: T3, Phosphatidylinositol 3-kinase catalytic subunit type 3; assay: Inhibition of GST-tagged recombinant human full length VPS34 expressed in baculovirus at 50 uM preincubated for 15 mins followed by addition of cold ATP/gamma32P-ATP measured after 1 hr in presence of MnCl2
[8] = biological target: T2, Phosphatidylinositol 4,5-bisphosphate 3-kinase catalytic subunit gamma isoform; assay: Inhibition of histidine-tagged recombinant human full length PI3Kgamma expressed in insect cells at 50 uM preincubated for 15 mins followed by addition of cold ATP/gamma32P-ATP measured after 15 mins in presence of MgCl2
Target sequence in this assay (P48736 whole entry, looked up, canonical isoform): as the sequence (P48736 whole entry, canonical isoform) above

SMILES	CC50 at 72 h [1]	IC50 (Hepatitis C virus)	IC50 [2]	IC50 [3]	IC50 [4]	IC50 [5]	inhibition [6]	inhibition [7]	inhibition [8]
CC(=O)Nc1nc(C)c(-c2ccc(Cl)c(S(=O)(=O)Nc3ccc(O)cc3)c2)s1	7000 nM	570 nM	4.9 nM	5 nM	4.2 nM	32 nM	–	–	–
Cc1nc(NC(=O)C2CCCC2)sc1-c1ccc(Cl)c(S(=O)(=O)NCCO)c1	20000 nM	4400 nM	340 nM	1500 nM	16 nM	> 50000 nM	–	–	–
CC(=O)Nc1nc(C)c(-c2ccc(Cl)c(S(=O)(=O)Nc3ccc(F)cc3)c2)s1	13000 nM	5900 nM	29 nM	31 nM	23 nM	245 nM	–	–	–
COc1ccc(-c2sc(NC(=O)C(C)(C)C)nc2C)cc1S(=O)(=O)NCCO	> 40000 nM	17000 nM	–	> 50000 nM	36 nM	> 50000 nM	< 50%	< 20%	< 20%
CC(=O)/N=c1/[nH]c(C)c(-c2ccc(Cl)c(S(=O)(=O)NCCO)c2)s1	10000 nM	4800 nM	–	–	17 nM	307 nM	–	–	–
COc1ccc(-c2sc(NC(C)=O)nc2C)cc1S(=O)(=O)NCCO	42000 nM	29000 nM	223 nM	181 nM	4.4 nM	> 50000 nM	–	–	–
CC(=O)Nc1nc(C)c(-c2ccc(Br)c(S(=O)(=O)NCCO)c2)s1	5500 nM	3000 nM	33 nM	21 nM	5.3 nM	146 nM	–	–	–
Cc1nc(NC(=O)C(C)(C)C)sc1-c1ccc(Cl)c(S(=O)(=O)NCCO)c1	33000 nM	6800 nM	1570 nM	3700 nM	5.5 nM	> 50000 nM	–	–	–

— ChEMBL document CHEMBL3784974, “Design and Structural Characterization of Potent and Selective Inhibitors of Phosphatidylinositol 4 Kinase IIIβ” (J Med Chem, 2016)
